Source: ChEMBL document CHEMBL5357047, “The development of thymol-isatin hybrids as broad-spectrum antibacterial agents with potent anti-MRSA activity” (RSC Med Chem, 2024)
The source made the active and inactive calls. No cut-off for these calls is given here.

Legend:
Staphylococcus aureus [1] = experiment: Bactericidal activity against Methicillin-resistant Staphylococcus aureus assessed as reduction in colony formation units at 1 to 2XMIC measured after 48 hrs by time-kill assay; assay type: functional, organism-based
Summary of the method: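 Samples taken at 1, 2, 4, 8, 12, 24 and 48 h, diluted in 0.9% saline and plated on Mueller Hinton agar (48 h, 37 °C). CFU counted and log10 CFU mL−1 plotted against time. Triplicate.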

[2] = Selectivity index, ratio of IC50 for cytotoxicity against mouse L929 cells to MIC for antibacterial activity against clinically isolated Methicillin-resistant Staphylococcus aureus; assay type: toxicity, cell-based; conditions: read-out: Selectivity Index
Staphylococcus aureus [3] = experiment: Anti-biofilm activity against Methicillin-resistant Staphylococcus aureus assessed as mean thickness of biofilm at 1/2XMIC measured after 48 hrs by crystal violet staining based phase contrast microscopy (reference value: 15.03+/-1.63 um); assay type: functional
Klebsiella pneumoniae = experiment: Antibacterial activity against clinically isolated Klebsiella pneumoniae RBRJ024 assessed as inhibition of bacterial growth at 50 uM measured after 48 hrs by agar well diffusion method; assay type: functional; conditions: read-out: IZ
Galleria mellonella = experiment: Modulation of immune response in MRSA-infected Galleria mellonella systemic infection model assessed as reduction in haemocytes in larva's circulating lymph at 10 mg/kg measured after 24 to 48 hrs by fluorescent microscopic analysis; assay type: functional, organism-based; conditions: time 24-48 hrs
Summary of the method: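 Galleria mellonella larvae (0.2–0.4 g, ten per group) injected in the last proleg with MRSA, 5 × 10^8 cells per larva, then given 10 mg kg−1 compound; kept at 37 °C. Hemolymph collected on ice at 24 and 48 h post inoculation, diluted in PBS, counted with an automated cell counter and viewed with trypan blue (0.1%) under a fluorescent microscope.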

Compound: Cc1ccc(C(C)C)c(OCc2cn(CCCN3C(=O)C(=O)c4ccccc43)nn2)c1
- Activity (Staphylococcus aureus [1]): Active
- selectivity ratio [2]: 65
- Activity (Staphylococcus aureus [3]): 2.97 um
- zone of inhibition at 50 µM (Klebsiella pneumoniae): 21.2 mm
- Activity (Galleria mellonella): Active
